Test results reported in ChEMBL document CHEMBL1828520, “Anti-AIDS agents 86. Synthesis and anti-HIV evaluation of 2',3'-seco-3'-nor DCP and DCK analogues” (Eur J Med Chem, 2011).

Columns and labels:
[1] = Cytotoxicity against human TZM-bl cells assessed as cell viability; assay type: cell-based
Summary of the method: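 TZM-bl cells (1 × 10^5 cells/mL) exposed to various compound concentrations in parallel with the antiviral assay timing. Averaged from at least three independent experiments.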

[2] = tested on: Human immunodeficiency virus 1; experiment: Antiviral activity against HIV 1 NL4-3 infected in human TZM-bl cells after 48 hrs by luciferase reporter gene assay; assay type: functional, organism-based; details: Human immunodeficiency virus 1, NL4-3, TZM-bl
Summary of the method: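 Single-round infection of TZM-bl cells with HIV-1 NL4-3 at 200 TCID50, in the presence of eight fourfold serial dilutions of compound. After 48 h, luciferase was read as RLU. Highest concentration tested was 20 μM.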

[3] = Ratio of CC50 for human TZM-bl cells to EC50 for HIV 1 RTMDR infected in human TZM-bl cells
[4] = tested on: Human immunodeficiency virus 1; experiment: Antiviral activity against HIV1 RTMDR in human […] cells after 48 hrs by luciferase reporter gene assay; assay type: functional, organism-based; details: Human immunodeficiency virus 1, RTMDR
Summary of the method: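 Single-round infection of TZM-bl cells with 200 TCID50 virus plus test sample in eight fourfold dilutions; 48 h incubation, then Bright Glo luciferase read. Highest tested concentration 20 μM.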

[5] = Ratio of CC50 for human TZM-bl cells to EC50 for HIV 1 NL4-3 infected in human TZM-bl cells
[6] = Chemical stability of the compound in 1% HCl assessed as compound remaining at 30 min by HPLC analysis; assay type: physicochemical; details: read-out: Stability
Summary of the method: (§1)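 Compound (1 mg) dissolved in MeOH (0.5 mL), 1% HCl (0.2 mL) added, shaken at room temperature. Remaining compound measured by reversed-phase HPLC (ODS2 column, 30% water/70% MeOH) as area % purity at the stated time.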

[7] = Chemical stability of the compound in 1% HCl assessed as compound remaining at 1 min by HPLC analysis; assay type: physicochemical; details: read-out: Stability; summary of the method: as §1

## CCOc1ccc2c(=O)cc(CC)oc2c1CN1CCN(C(=O)C(=O)c2cccs2)CC1
[1]
  CC50: > 22 µM
[2]
  EC50: > 22 µM
[3]
  Ratio CC50/EC50: 1.3
[4]
  EC50: 16.9 µM

## CCc1cc(=O)c2ccc(OCc3cc(OC)cc(OC)c3)c(COC(=O)C34CCC(C)(C(=O)O3)C4(C)C)c2o1 (configuration not stated)
[1]
  CC50: > 36.3 µM
[2]
  EC50: 22.2 µM
[5]
  Ratio CC50/EC50: 1.64

## CCOc1ccc2c(=O)cc(CC)oc2c1CN1CCN(C(=O)C(=O)c2ccccc2)CC1
[1]
  CC50: > 22.3 µM
[2]
  EC50: 16.7 µM
[3]
  Ratio CC50/EC50: >1.37
[4]
  EC50: 16.3 µM
[5]
  Ratio CC50/EC50: >1.33

## CCOc1ccc2c(=O)cc(CC)oc2c1CN1CCN(C(=O)C(=O)c2c[nH]c3ccccc23)CC1
[1]
  CC50: > 20.5 µM
[2]
  EC50: > 20.5 µM
[4]
  EC50: > 20.5 µM

## CCc1cc(=O)c2ccc3c(c2o1)[C@@H](OC(=O)C12CCC(C)(C(=O)O1)C2(C)C)[C@@H](OC(=O)C12CCC(C)(C(=O)O1)C2(C)C)C(C)(C)O3 (some centres not stated)
[1]
  CC50: 14.2 µM
[6]
  remaining at 0.5 h: 91%
[2]
  EC50: 0.12 µM
[7]
  remaining at […]: 100%
[3]
  Ratio CC50/EC50: 71.25
[4]
  EC50: 0.2 µM
[5]
  Ratio CC50/EC50: 118.75

## CCc1cc(=O)c2ccc(OCc3cccc(C(=O)OC)c3)c(COC(=O)C34CCC(C)(C(=O)O3)C4(C)C)c2o1 (configuration not stated)
[1]
  CC50: > 36.5 µM
[2]
  EC50: 0.93 µM
[5]
  Ratio CC50/EC50: 39.2

## Cc1cc(=O)oc2c3c(ccc12)OC(C)(C)[C@H](OC(=O)[C@@]12CC[C@@](C)(C(=O)O1)C2(C)C)[C@@H]3OC(=O)[C@@]12CC[C@@](C)(C(=O)O1)C2(C)C
[6]
  remaining at 0.5 h: 64%
[7]
  remaining at […]: 100%
